pIC50: −log10 of the molar value.
Key:
[1] = species: Oryctolagus cuniculus; test: In vitro percent inhibition against U-44,069 (10e-7 M) induced contraction of rabbit aorta at 10e-5 M concentration.; format: functional
Summary of the method: (§1)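 Rabbit aortic strips (2-3 mm × 3 cm) in Krebs-Henseleit, 37 °C, 95% O2/5% CO2, 2 g resting tension, isometric recording. Drugs (final 10⁻⁵ to 10⁻⁸ M, 0.01% DMSO) added 10 min before U-44069 (2-6 nM, about 50% of the 30 mM KCl contraction). Percent inhibition, or concentration reducing contraction by 50%; duplicate means.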

[2] = species: Oryctolagus cuniculus; test: In vitro percent inhibition against U-44,069 (10e-7 M) induced contraction of rabbit aorta at 10e-6 M concentration; format: functional; summary of the method: as §1
[3] = species: Oryctolagus cuniculus; test: In vitro concentration that reduced U-44069-induced contraction of the rabbit aorta by 50%; format: functional; summary of the method: as §1
[4] = species: Oryctolagus cuniculus; test: In vitro percent inhibition against U-44,069 (10e-7 M) induced contraction of rabbit aorta at 10e-7 M concentration; format: functional; summary of the method: as §1
[5] = species: Oryctolagus cuniculus; test: Percent inhibition of compound against U-44,069 (10e-7 M) induced contraction of rabbit aorta at 3*10e-8 M concentration; format: functional; summary of the method: as §1
[6] = species: Oryctolagus cuniculus; test: In vitro concentration that reduced U-44069-induced contraction of the rabbit aorta; format: functional; settings: read-out: pA2 (converted); summary of the method: as §1
[7] = test system: Cavia porcellus; test: In vivo percentage of inhibition against U-46619-induced bronchoconstriction in guinea pig at a concentration of 1.25 mg/kg after 1 hour of oral administration; format: functional
Summary of the method: (§2)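 Urethane-anesthetized (1.5 g/kg ip) guinea pigs given gallamine (1 mg/kg iv); bronchoconstriction measured by Konzett-Rössler overflow. Challenge was U-46619, LTD4 or PAF at 10 μg/kg iv, or IgG1-mediated in animals sensitized ip with egg albumin (1 mg/kg)/FCA and used 3 weeks later. Drug given orally in 5% gum arabic 1 h before challenge; n = 8. ID50 = dose giving 50% inhibition.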

[8] = test system: Cavia porcellus; test: In vivo percentage of inhibition against LTD -induced bronchoconstriction in guinea pig at a concentration of 0.08 mg/kg after 1 hour of oral administration; format: functional; summary of the method: as §2
[9] = test system: Cavia porcellus; test: In vivo percentage of inhibition against U-46619 -induced bronchoconstriction in guinea pig at a concentration of 0.31 mg/kg after 1 hour of oral administration; format: functional
Summary of the method: (§3)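 Guinea pigs were challenged iv with LTD4, PAF or U-46619, each at 10 µg/kg. Bronchoconstriction was measured by the Konzett-Rössler overflow method, as for the sensitized animals (urethane 1.5 g/kg ip, gallamine 1 mg/kg iv). Drug suspended in 5% gum arabic was dosed orally 1 h before spasmogen; eight animals per group; percent inhibition of bronchoconstriction.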

[10] = test system: Cavia porcellus; test: In vivo percentage of inhibition against LTD -induced bronchoconstriction in guinea pig at a concentration of 1.25 mg/kg after 1 hour of oral administration; format: functional; summary of the method: as §2
[11] = test system: Cavia porcellus; test: In vivo percentage of inhibition against LTD -induced bronchoconstriction in guinea pig at a concentration of 0.31 mg/kg after 1 hour of oral administration; format: functional; summary of the method: as §3
[12] = test system: Cavia porcellus; test: In vivo percentage of inhibition against U-46619 -induced bronchoconstriction in guinea pig at a concentration of 0.08 mg/kg after 1 hour of oral administration; format: functional; summary of the method: as §2
[13] = species: Cavia porcellus; test: In vitro concentration that reduced U-44069-induced aggregation of guinea pig platelets by 50%; format: functional
Summary of the method: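 PRP from conscious male guinea pigs, blood taken by cardiac puncture into 3.15% citrate (1:9); platelets adjusted to 450 000/μL. PRP preincubated 2 min at 37 °C, then incubated 2 min with U-44069 at a concentration giving submaximal aggregation. IC50 = antagonist concentration reducing aggregation by 50%.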

[14] = species: Cavia porcellus; test: In vitro concentration that reduced U-46619-induced contraction of guinea pig lung; settings: read-out: pA2 (converted)
[15] = test system: Cavia porcellus; test: In vivo percentage of inhibition against LTD -induced bronchoconstriction in guinea pig at a concentration of 5 mg/kg after 1 hour of oral administration; format: functional; summary of the method: as §2
[16] = test system: Cavia porcellus; test: In vivo percentage of inhibition against U-46619-induced bronchoconstriction in guinea pig at a concentration of 20 mg/kg when after 1 hour of oral administration; format: functional; summary of the method: as §2
[17] = test system: Cavia porcellus; test: In vivo percentage of inhibition against LTD -induced bronchoconstriction in guinea pig at a concentration of 20 mg/kg after 1 hour of oral administration; format: functional; summary of the method: as §2
[18] = test system: Cavia porcellus; test: In vivo percentage of inhibition against U-46619 -induced bronchoconstriction in guinea pig at a concentration of 5 mg/kg after 1 hour of oral administration.; format: functional; summary of the method: as §2
[19] = test system: Cavia porcellus; test: In vivo inhibition against LTD-induced bronchoconstriction in guinea pig; format: functional; settings: read-out: ID50 (the source's name); summary of the method: as §2
[20] = test system: Cavia porcellus; test: In vivo inhibition against IgG1-induced bronchoconstriction in guinea pig; format: functional; settings: read-out: ID50 (the source's name); summary of the method: as §2
[21] = test system: Cavia porcellus; test: In vivo percentage of inhibition against IgG1 -induced bronchoconstriction in guinea pig at a concentration of 0.31 mg/kg after 1 hour of oral administration; format: functional
Summary of the method: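 Guinea pigs sensitized ip with egg albumin (1 mg/kg) emulsified in Freund's complete adjuvant. Three weeks later, animals whose sera at 1:1000 gave a positive 3-h passive cutaneous anaphylaxis were used. Under urethane (1.5 g/kg ip) and gallamine (1 mg/kg iv), IgG1-mediated bronchoconstriction was measured by Konzett-Rössler overflow. Drug in 5% gum arabic was given orally 1 h before challenge; eight animals per group.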

[22] = test system: Cavia porcellus; test: In vivo percentage of inhibition against IgG1 -induced bronchoconstriction in guinea pig at a concentration of 5 mg/kg after 1 hour of oral administration; format: functional; summary of the method: as §2
[23] = test system: Cavia porcellus; test: In vivo percentage of inhibition against PAF-induced bronchoconstriction in guinea pig at a concentration of 1.25 mg/kg after 1 hour of oral administration; format: functional; summary of the method: as §2
[24] = test system: Cavia porcellus; test: In vivo inhibition against U-46619-induced bronchoconstriction in guinea pig; format: functional; settings: read-out: ID50 (the source's name); summary of the method: as §2
[25] = test system: Cavia porcellus; test: In vivo percentage of inhibition against PAF -induced bronchoconstriction in guinea pig at a concentration of 0.31 mg/kg after 1 hour of oral administration; format: functional; summary of the method: as §3
[26] = test system: Cavia porcellus; test: In vivo percentage of inhibition against PAF-induced bronchoconstriction in guinea pig at a concentration of 5 mg/kg after 1 hour of oral administration; format: functional; summary of the method: as §2
[27] = test system: Cavia porcellus; test: In vivo percentage of inhibition against IgG1 -induced bronchoconstriction in guinea pig at a concentration of 1.25 mg/kg after 1 hour of oral administration; format: functional; summary of the method: as §2
[28] = species: Cavia porcellus; test: In vitro concentration that reduced U-46619-induced contraction of guinea pig lung; settings: read-out: pA2 (converted); remark: listed apart in the source

Compound: CCCCCCC(C1=C(C)C(=O)C(C)=C(C)C1=O)c1ccccc1 (stereo unspecified)
- Inhibition [1]: 25%

Compound: CC1=C(C)C(=O)C(C(CCCCCCO)c2ccccc2)=C(C)C1=O (stereo unspecified)
- Inhibition [1]: 0%

Compound: CC1=C(C)C(=O)C(C(CCCCCCCC(=O)O)c2ccccc2)=C(C)C1=O (stereo unspecified)
- Inhibition [2]: 0%
- Inhibition [1]: 94%
- pIC50 [3]: 5.47

Compound: CC1=C(C)C(=O)C(C(CCCCCC(=O)O)c2ccc(F)cc2)=C(C)C1=O (stereo unspecified)
- Inhibition [4]: 96%
- Inhibition [5]: 20%
- Inhibition [2]: 100%
- Inhibition [1]: 100%
- pIC50 [3]: 7.32

Compound: CC1=C(C)C(=O)C(C(CCCCCC(=O)NC(C)c2ccccc2)c2ccccc2)=C(C)C1=O (stereo unspecified)
- Inhibition [1]: 33%

Compound: CC1=C(C)C(=O)C(C(CCCCCCC(=O)O)c2ccccc2)=C(C)C1=O (stereo unspecified)
- Inhibition [2]: 0%
- Inhibition [1]: 98%
- pIC50 [3]: 5.49

Compound: CC1=C(C)C(=O)C(C(CCCCCC(=O)NC(C)C)c2ccccc2)=C(C)C1=O (stereo unspecified)
- Inhibition [1]: 8%

Compound: CC1=C(C)C(=O)C(C(CCCCC(=O)O)c2ccccc2)=C(C)C1=O (stereo unspecified)
- Inhibition [1]: 63%

Compound: CC1=C(C)C(=O)C(C(CCCC(=O)O)c2ccccc2)=C(C)C1=O (stereo unspecified)
- Inhibition [1]: 24%

Compound: CC1=C(C)C(=O)C(C(CCc2cccc(C(=O)O)c2)c2ccccc2)=C(C)C1=O (stereo unspecified)
- Inhibition [2]: 0%
- Inhibition [1]: 89%

Compound: CC1=C(C)C(=O)C([C@H](CCCCCC(=O)O)c2ccccc2)=C(C)C1=O
- Kb [6]: 2.51 nM
- inhibition in vivo at 1.25 mg/kg [7]: 93%
- inhibition in vivo at 0.08 mg/kg [8]: 12%
- inhibition in vivo at 0.31 mg/kg [9]: 75%
- inhibition in vivo at 1.25 mg/kg [10]: 85%
- inhibition in vivo at 0.31 mg/kg [11]: 85%
- inhibition in vivo at 0.08 mg/kg [12]: 72%
- pIC50 [13]: 6.92
- Kb [14]: 1.58 nM
- inhibition in vivo at 5 mg/kg [15]: 80%

Compound: CC1=C(C)C(=O)C([C@@H](CCCCCC(=O)O)c2ccccc2)=C(C)C1=O
- inhibition in vivo at 20 mg/kg [16]: 68%
- Kb [6]: 229 nM
- inhibition in vivo at 20 mg/kg [17]: 65%
- pIC50 [13]: 4.89
- Kb [14]: 295 nM
- inhibition in vivo at 5 mg/kg [18]: 47%
- inhibition in vivo at 5 mg/kg [15]: 27%

Compound: CC1=C(C)C(=O)C(CCCCCCC(=O)O)=C(C)C1=O
- Inhibition [1]: 8%

Compound: CC1=C(C)C(=O)C(C(CCCCCC(=O)O)c2ccc(Br)cc2)=C(C)C1=O (stereo unspecified)
- Inhibition [2]: 36%
- Inhibition [1]: 94%
- pIC50 [3]: 5.77

Compound: CC1=C(C)C(=O)C(C(CCCCCC(=O)O)c2ccc(Cl)cc2)=C(C)C1=O (stereo unspecified)
- Inhibition [4]: 17%
- Inhibition [2]: 91%
- Inhibition [1]: 100%
- pIC50 [3]: 6.55

Compound: CC1=C(C)C(=O)C(C(CCCCCC(=O)O)c2ccc(C(C)C)cc2)=C(C)C1=O (stereo unspecified)
- Inhibition [1]: 4%

Compound: CC1=C(C)C(=O)C(C(CCCCCC(=O)O)c2cccs2)=C(C)C1=O (stereo unspecified)
- Inhibition [4]: 0%
- Inhibition [2]: 65%
- Inhibition [1]: 100%
- pIC50 [3]: 6.12

Compound: COC1=C(OC)C(=O)C(C(CCCCCC(=O)O)c2ccccc2)=C(C)C1=O (stereo unspecified)
- Inhibition [1]: 0%

Compound: COC1=C(OC)C(=O)C(C(CCCCCC(=O)O)c2ccc(F)cc2)=C(C)C1=O (stereo unspecified)
- Inhibition [2]: 0%
- Inhibition [1]: 99%
- pIC50 [3]: 5.49

Compound: CC1=C(C)C(=O)C(C(CCCCCC(=O)O)c2ccccc2)=C(C)C1=O (stereo unspecified) [SERATRODAST]
- ED50 [19]: 0.19 mg/kg
- Inhibition [4]: 49%
- ED50 [20]: 0.2 mg/kg
- Kb [6]: 5.25 nM
- inhibition in vivo at 0.31 mg/kg [21]: 71%
- inhibition in vivo at 5 mg/kg [22]: 91%
- Inhibition [2]: 99%
- inhibition in vivo at 1.25 mg/kg [7]: 90%
- inhibition in vivo at 1.25 mg/kg [23]: 94%
- inhibition in vivo at 0.08 mg/kg [8]: 24%
- inhibition in vivo at 0.31 mg/kg [9]: 89%
- Inhibition [1]: 99%
- pIC50 [3]: 7.00
- ED50 [24]: 0.13 mg/kg
- inhibition in vivo at 1.25 mg/kg [10]: 77%
- inhibition in vivo at 0.31 mg/kg [11]: 58%
- inhibition in vivo at 0.31 mg/kg [25]: 66%
- inhibition in vivo at 5 mg/kg [26]: 85%
- inhibition in vivo at 0.08 mg/kg [12]: 31%
- pIC50 [13]: 6.46
- inhibition in vivo at 1.25 mg/kg [27]: 85%
- Kb [28]: 5.13 nM
- inhibition in vivo at 5 mg/kg [15]: 94%
